According to ChEMBL document CHEMBL4014317, “Urinary Tract Infection: Which Conformation of the Bacterial Lectin FimH Is Therapeutically Relevant?” (J Med Chem, 2017):
≈ marks a conversion by molar mass, not a printed value.

Tests used:
[1] = (§1) Competitive binding affinity to full length 6His-tagged recombinant Escherichia coli FimH CRD expressed in Escherichia coli HM125 after 1 hr in presence of fluorescence labelled N-(2-(3-(3',6'-dihydroxy-3-oxo-3H-spiro[isobenzofuran-1,9'-xanthene]-5-yl)thioureido)ethyl)-4-methylbenzamide by fluorescence polarization assay
Procedure, shortened: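 Full-length FimH was stabilized by FimG donor-strand peptide complementation. Serially diluted competitor was titrated into 300 nM FimHFL plus 10 nM fluorescent ligand in 20 mM HEPES pH 7.4, 150 mM NaCl, 50 μg/mL BSA. Mixtures were incubated ≥1 h at rt, and FP was read at excitation 485 nm and emission 528 nm. KD came from an equilibrium competition fit, n = 1.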

[2] = as §1, with “to” for “to full length”, “lectin domain” for “CRD”, “24 hrs” for “1 hr”
Procedure, shortened: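 FimH lectin domain (His6-tagged via thrombin site) was expressed in E. coli HM125 and affinity-purified. Serially diluted competitor was added to 50 nM protein plus 50 nM fluorescent ligand in 20 mM HEPES pH 7.4, 150 mM NaCl, 50 μg/mL BSA. Mixtures were incubated ≥24 h at equilibrium, and FP was read at 485/528 nm. KD came from an equilibrium competition fit, n = 3, SD.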

[3] = Kinetic solubility of compound in pH 7.4 buffer after 15 hrs; format: physicochemical; conditions: read-out: Kinetic_solubility
Procedure, shortened: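 DMSO stock (100 mM) was diluted into aqueous universal buffer pH 7.4 to 1 mM final (1% DMSO), in triplicate. After 15 h, solutions were filtered and mixed 1:1 with 1-propanol. Dissolved amount was quantified by UV (190–500 nm) against reference spectra at 0.167 mM in buffer/propanol.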

[4] = 1-octanol/water partition coefficient, log D of the compound at 1 uM at pH 7.4 after 2 hrs by LC-MS analysis; format: physicochemical
[5] = Binding affinity to full length 6His-tagged recombinant Escherichia coli FimH CRD expressed in Escherichia coli HM125 by isothermal titration calorimetry
Procedure, shortened: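 FimHFL was coexpressed with FimC in E. coli HM125, and FimC was displaced by a FimG donor-strand peptide to give a stable construct. Buffer was 20 mM HEPES pH 7.4, 150 mM NaCl, with protein extensively dialyzed against it. Ligand (200–600 μM) was titrated into 20.3–62.1 μM protein in 1.5–2 μL injections at rt, single run. Isotherms were integrated automatically.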

Escherichia coli = assay: Selectivity ratio of Kd for full length 6His-tagged recombinant Escherichia coli FimH CRD expressed in Escherichia coli HM125 to Kd for 6His-tagged recombinant Escherichia coli FimH lectin domain expressed in Escherichia coli HM125
Procedure, shortened: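 Competitive FP, with Kd for each construct and the ratio taken as FimHFL/FimHLD. FimHFL was stabilised by donor-strand (DsG) complementation, run at 300 nM with 10 nM tracer for ≥1 h. FimHLD and tracer were equimolar at 50 nM, ≥24 h. Buffer: 20 mM HEPES pH 7.4, 150 mM NaCl, 50 μg/mL BSA; rt. Ex 485/em 528 nm, equilibrium competition fit; FL n=1, LD n=3.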

Row | SMILES | Kd [1] [nM] | Kd [2] [nM] | solubility kinetic at 15 h [3] [µg/mL] | logD at 2 h, 1 µM [4] | Kd [5] [nM] | Selectivity ratio (Escherichia coli)
1 | Cc1ccccc1-c1ccc(O[C@H]2O[C@H](CO)[C@@H](O)[C@H](O)[C@@H]2O)c(Cl)c1 | 436 | 2.5 | 135 (≈ 354 µM) | 2.9 |  | 
2 | O=[N+]([O-])c1cccc(-c2ccc(O[C@H]3O[C@H](CO)[C@@H](O)[C@H](O)[C@@H]3O)c(Cl)c2)c1 | 39.1 | 0.1 | 23 (≈ 55.9 µM) | 2.4 |  | 
3 | OC[C@H]1O[C@H](Oc2ccc(-c3ccccc3Cl)cc2Cl)[C@@H](O)[C@@H](O)[C@@H]1O | 434 | 2.6 | 28 (≈ 69.8 µM) | 3.1 |  | 
4 | CC(=O)c1ccc(-c2ccc(O[C@H]3O[C@H](CO)[C@@H](O)[C@H](O)[C@@H]3O)c(Cl)c2)cc1 | 98.6 | 0.3 | 16 (≈ 39.1 µM) | 2.1 |  | 
5 | CCCCCCCO[C@H]1O[C@H](CO)[C@@H](O)[C@H](O)[C@@H]1O | 3600 |  | > 3000 | 1.7 | 3200 | 100
6 | OC[C@H]1O[C@H](Oc2ccc(-c3ccc(Cl)c(C(F)(F)F)c3)cc2Cl)[C@@H](O)[C@@H](O)[C@@H]1O | 377 | 5.7 | 1 (≈ 2.13 µM) |  |  | 
7 | OC[C@H]1O[C@H](Oc2ccc(-c3ccc(Cl)cc3)cc2Cl)[C@@H](O)[C@@H](O)[C@@H]1O | 251 | 3.9 | 3.5 (≈ 8.72 µM) | 3.3 |  | 
8 | Cc1ccc(C(=O)NCCNC(=S)Nc2ccc3c(c2)C(=O)OC32c3ccc(O)cc3Oc3cc(O)ccc32)cc1 | 137 |  |  |  |  | 
9 | OC[C@H]1O[C@H](Oc2ccc(-c3cccc(Cl)c3)cc2Cl)[C@@H](O)[C@@H](O)[C@@H]1O | 353 | 2.3 | 5.7 (≈ 14.2 µM) | 3.2 |  | 
10 | N#Cc1cccc(-c2ccc(O[C@H]3O[C@H](CO)[C@@H](O)[C@H](O)[C@@H]3O)c(Cl)c2)c1 | 85.9 | 0.3 | 227 (≈ 579 µM) | 2.1 |  | 
11 | OC[C@H]1O[C@H](Oc2ccc(-c3cccc(C(F)(F)F)c3)cc2Cl)[C@@H](O)[C@@H](O)[C@@H]1O | 575 | 3.3 | 36 (≈ 82.8 µM) | 3.3 |  | 
12 | Cc1cccc(-c2ccc(O[C@H]3O[C@H](CO)[C@@H](O)[C@H](O)[C@@H]3O)c(Cl)c2)c1 | 380 | 1.7 | 7.1 (≈ 18.6 µM) | 3 |  | 
13 | COc1ccccc1-c1ccc(O[C@H]2O[C@H](CO)[C@@H](O)[C@H](O)[C@@H]2O)c(Cl)c1 | 391 | 2.3 | > 280 | 2.4 |  | 
14 | OC[C@H]1O[C@H](Oc2ccc(-c3ccc(C(F)(F)F)cc3)cc2Cl)[C@@H](O)[C@@H](O)[C@@H]1O | 415 | 3.9 | 22 (≈ 50.6 µM) | 3.4 |  | 
15 | OC[C@H]1O[C@H](Oc2ccc(-c3ccc(Cl)cc3Cl)cc2Cl)[C@@H](O)[C@@H](O)[C@@H]1O | 465 | 2.8 | 8 (≈ 18.4 µM) |  |  | 
16 | OC[C@H]1O[C@H](Oc2ccc(-c3ccccc3)cc2Cl)[C@@H](O)[C@@H](O)[C@@H]1O | 458 | 2.8 | 5.5 (≈ 15 µM) | 2.6 |  | 
17 | COc1ccc(-c2ccc(O[C@H]3O[C@H](CO)[C@@H](O)[C@H](O)[C@@H]3O)c(Cl)c2)cc1 | 344 | 2 | 3.8 (≈ 9.58 µM) | 2.7 |  | 
18 | OC[C@H]1O[C@H](Oc2ccc(-c3ccc(Cl)c(Cl)c3)cc2Cl)[C@@H](O)[C@@H](O)[C@@H]1O | 692 | 4.3 | 2.3 (≈ 5.28 µM) |  |  | 
19 | N#Cc1ccc(-c2ccc(O[C@H]3O[C@H](CO)[C@@H](O)[C@H](O)[C@@H]3O)c(Cl)c2)cc1 | 83.8 |  |  |  | 130 | 
20 | Cc1ccc(-c2ccc(O[C@H]3O[C@H](CO)[C@@H](O)[C@H](O)[C@@H]3O)c(Cl)c2)cc1 | 297 | 2.7 | 7.4 (≈ 19.4 µM) | 3.3 |  | 
21 | O=[N+]([O-])c1ccc(-c2ccc(O[C@H]3O[C@H](CO)[C@@H](O)[C@H](O)[C@@H]3O)c(Cl)c2)cc1 | 140 | 0.5 | 117 (≈ 284 µM) | 2.3 |  | 
